Reference: ChEMBL document CHEMBL5303300, “EUbOPEN Chemogenomics Library - Multiplex” (2023)
“And” between values parts separate entries of the source, which are not always exact repeats. Equal entries are not always repeated.

Tested on: HEK-293T
Experiment: Multiplex assay against HEK293T
Assay type: toxicity, cell-based
Details: human, number of replicates 2
Procedure, shortened: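 Live cells were stained at seeding with Hoechst33342, BioTracker Green Microtubule Cytoskeleton Dye, MitoTracker Red and Annexin V Alexa Fluor 680. Following compound addition, they were imaged on a CQ1 microscope at 37°C and 5% CO2 and gated by CellPathfinder machine learning into Hoechst high-intensity objects or normal cells, with normal cells split into healthy, pyknosed or fragmented nuclei and pyknosed cells into mitotic or apoptotic. Tubulin, mitochondrial-mass and membrane-permeability phenotypes are per cents of healthy-nucleus cells.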

[1] = 12 h, 1 µM, compound concentration 1 uM
[2] = 12 h, 10 µM, compound concentration 10 uM
[3] = 24 h, 1 µM, compound concentration 1 uM
[4] = 24 h, 10 µM, compound concentration 10 uM
[5] = 48 h, 1 µM, compound concentration 1 uM
[6] = 48 h, 10 µM, compound concentration 10 uM

SMILES: N=C(N)NCCC[C@H](NC(=O)COCC(c1ccccc1)c1ccccc1)C(=O)O.O=C(O)C(F)(F)F
- Population Apoptotic (%) [1]: 49% and 39%
- Population Fragmented Nuclei (%) [1]: 2%
- Population Healthy Nuclei (%) [1]: 85%
- Population Hoechst High Intensity Objects (%) [1]: 5% and 6%
- Population Membrane Permeable-Phenotype (%) [1]: 2% and 3%
- Population Mitochondria Different-Phenotype (%) [1]: 13% and 9%
- Population Mitotic Cells (%) [1]: 50% and 60%
- Population Normal (%) [1]: 94% and 93%
- Population Pyknosed Nuclei (%) [1]: 12% and 11%
- Population Tubulin-Different-Phenotype (%) [1]: 54% and 41%
- Total Cell Count [1]: 596 and 692
- Population Apoptotic (%) [2]: 60% and 68%
- Population Fragmented Nuclei (%) [2]: 5% and 6%
- Population Healthy Nuclei (%) [2]: 80% and 81%
- Population Hoechst High Intensity Objects (%) [2]: 9% and 8%
- Population Membrane Permeable-Phenotype (%) [2]: 2%
- Population Mitochondria Different-Phenotype (%) [2]: 19% and 14%
- Population Mitotic Cells (%) [2]: 39% and 31%
- Population Normal (%) [2]: 90% and 91%
- Population Pyknosed Nuclei (%) [2]: 14% and 12%
- Population Tubulin-Different-Phenotype (%) [2]: 55% and 41%
- Total Cell Count [2]: 543 and 565
- Population Apoptotic (%) [3]: 43% and 44%
- Population Fragmented Nuclei (%) [3]: 4%
- Population Healthy Nuclei (%) [3]: 89% and 88%
- Population Hoechst High Intensity Objects (%) [3]: 7% and 10%
- Population Membrane Permeable-Phenotype (%) [3]: 3%
- Population Mitochondria Different-Phenotype (%) [3]: 2% and 3%
- Population Mitotic Cells (%) [3]: 56% and 55%
- Population Normal (%) [3]: 92% and 89%
- Population Pyknosed Nuclei (%) [3]: 5% and 7%
- Population Tubulin-Different-Phenotype (%) [3]: 20% and 31%
- Total Cell Count [3]: 1117 and 835
- Population Apoptotic (%) [4]: 49% and 48%
- Population Fragmented Nuclei (%) [4]: 6% and 7%
- Population Healthy Nuclei (%) [4]: 83% and 79%
- Population Hoechst High Intensity Objects (%) [4]: 7%
- Population Membrane Permeable-Phenotype (%) [4]: 2%
- Population Mitochondria Different-Phenotype (%) [4]: 7% and 6%
- Population Mitotic Cells (%) [4]: 50% and 51%
- Population Normal (%) [4]: 92%
- Population Pyknosed Nuclei (%) [4]: 9% and 12%
- Population Tubulin-Different-Phenotype (%) [4]: 27% and 25%
- Total Cell Count [4]: 838 and 806
- Population Apoptotic (%) [5]: 12%
- Population Fragmented Nuclei (%) [5]: 15% and 9%
- Population Healthy Nuclei (%) [5]: 82% and 87%
- Population Hoechst High Intensity Objects (%) [5]: 9% and 7%
- Population Membrane Permeable-Phenotype (%) [5]: 5% and 4%
- Population Mitochondria Different-Phenotype (%) [5]: 0%
- Population Mitotic Cells (%) [5]: 87%
- Population Normal (%) [5]: 90% and 92%
- Population Pyknosed Nuclei (%) [5]: 2% and 3%
- Population Tubulin-Different-Phenotype (%) [5]: 10% and 14%
- Total Cell Count [5]: 3157 and 1745
- Population Apoptotic (%) [6]: 14% and 24%
- Population Fragmented Nuclei (%) [6]: 15% and 13%
- Population Healthy Nuclei (%) [6]: 81% and 83%
- Population Hoechst High Intensity Objects (%) [6]: 7% and 6%
- Population Membrane Permeable-Phenotype (%) [6]: 7% and 4%
- Population Mitochondria Different-Phenotype (%) [6]: 0%
- Population Mitotic Cells (%) [6]: 85% and 75%
- Population Normal (%) [6]: 92% and 93%
- Population Pyknosed Nuclei (%) [6]: 2%
- Population Tubulin-Different-Phenotype (%) [6]: 12% and 10%
- Total Cell Count [6]: 2204 and 2125
